Laboratory results as given in ChEMBL document CHEMBL1806381, “Unprecedented C-2 arylation of indole with diazonium salts: Syntheses of 2,3-disubstituted indoles and their antimicrobial activity” (Bioorg Med Chem Lett, 2011).
Values after ≈ are worked out from the molar mass of the structure shown.

Assays:
[1] = test system: Candida albicans; assay: Antimicrobial activity against Candida albicans ATCC 26555 assessed as growth inhibition after 18 hrs by MTT assay; assay type: functional; conditions: ATCC 26555, 18 h
[2] = Antiproliferative activity against human HeLa cells after 72 hrs by MTT assay; assay type: cell-based
[3] = test system: Pseudomonas aeruginosa; assay: Antimicrobial activity against Pseudomonas aeruginosa ATCC 27853 assessed as growth inhibition after 18 hrs by MTT assay; assay type: functional; conditions: ATCC 27853, 18 h
Summary of the method: (§1)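 Bacterial suspensions were adjusted to about 5×10^5 CFU/mL and treated with compounds in 2-fold serial dilutions. They were incubated for 18 h as ATCC recommends. Viability was read by MTT because the compounds are coloured.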

[4] = test system: Acinetobacter baumannii; assay: Antimicrobial activity against Acinetobacter baumannii ATCC 15151 assessed as growth inhibition after 18 hrs by MTT assay; assay type: functional; conditions: ATCC 15151, 18 h; summary of the method: as §1
[5] = test system: Enterococcus faecalis; assay: Antimicrobial activity against low-level vancomycin-resistant Enterococcus faecalis ATCC 51299 assessed as growth inhibition after 18 hrs by MTT assay; assay type: functional; conditions: ATCC 51299, 18 h
Summary of the method: (§2)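 Bacterial suspensions adjusted to ~5×10^5 CFU/mL, treated with compounds in 2-fold serial dilutions, incubated per ATCC recommendations for 18 h. Viability read by MTT method, used because the compounds are coloured.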

[6] = test system: Staphylococcus aureus; assay: Antimicrobial activity against methicillin-resistant Staphylococcus aureus BAA-44 assessed as growth inhibition after 18 hrs by MTT assay; assay type: functional; conditions: BAA-44, 18 h; summary of the method: as §2
[7] = test system: Staphylococcus aureus; assay: Antimicrobial activity against methicillin-susceptible Staphylococcus aureus ATCC 29213 assessed as growth inhibition after 18 hrs by MTT assay; assay type: functional; conditions: ATCC 29213, 18 h; summary of the method: as §1

## Clc1ccc(Sc2c(-c3ccc(Cl)cc3)[nH]c3ccc(Cl)cc23)cc1
[1]
  MIC: > 100 µM
[2]
  GI50 at 72 h: 8 µM
[3]
  MIC: > 100 µM
[4]
  MIC: > 100 µM
[5]
  MIC: 6.3 µM (≈ 2.55 µg/mL)
[6]
  MIC: 1.3 µM (≈ 0.526 µg/mL)
[7]
  MIC: 1.6 µM (≈ 0.648 µg/mL)

## Brc1ccc(/N=N/c2c[nH]c3ccccc23)cc1
[1]
  MIC: 25 µM (≈ 7.5 µg/mL)
[2]
  GI50 at 72 h: 49 µM
[3]
  MIC: > 100 µM
[4]
  MIC: > 100 µM
[5]
  MIC: 12.5 µM (≈ 3.75 µg/mL)
[6]
  MIC: 6.3 µM (≈ 1.89 µg/mL)
[7]
  MIC: 6.3 µM (≈ 1.89 µg/mL)

## Clc1ccc(/N=N/c2c[nH]c3ccccc23)cc1
[1]
  MIC: 12.5 µM (≈ 3.2 µg/mL)
[2]
  GI50 at 72 h: 23 µM
[3]
  MIC: > 100 µM
[4]
  MIC: > 100 µM
[5]
  MIC: 25 µM (≈ 6.39 µg/mL)
[6]
  MIC: 12.5 µM (≈ 3.2 µg/mL)
[7]
  MIC: 12.5 µM (≈ 3.2 µg/mL)

## COc1ccc2[nH]c(-c3ccc(Cl)cc3)c(Oc3ccc(Cl)cc3)c2c1
[1]
  MIC: > 100 µM
[2]
  GI50 at 72 h: 24 µM
[3]
  MIC: > 100 µM
[4]
  MIC: > 100 µM
[5]
  MIC: 25 µM (≈ 9.61 µg/mL)
[6]
  MIC: 6.3 µM (≈ 2.42 µg/mL)
[7]
  MIC: 12.5 µM (≈ 4.8 µg/mL)

## Clc1ccc(/C=C/c2c[nH]c3ccccc23)cc1
[1]
  MIC: > 100 µM
[2]
  GI50 at 72 h: 64 µM
[3]
  MIC: > 100 µM
[4]
  MIC: > 100 µM
[5]
  MIC: > 100 µM
[6]
  MIC: > 100 µM
[7]
  MIC: 25 µM (≈ 6.34 µg/mL)

## Clc1ccc(Oc2c(-c3ccc(Cl)cc3)[nH]c3ccccc23)cc1
[1]
  MIC: > 100 µM
[2]
  GI50 at 72 h: 9 µM
[3]
  MIC: > 100 µM
[4]
  MIC: > 100 µM
[5]
  MIC: 12.5 µM (≈ 4.43 µg/mL)
[6]
  MIC: 3.1 µM (≈ 1.1 µg/mL)
[7]
  MIC: 1.6 µM (≈ 0.567 µg/mL)

## Brc1ccc(/N=N/c2c(-c3ccc(Br)cc3)[nH]c3ccccc23)cc1
[1]
  MIC: > 100 µM
[2]
  GI50 at 72 h: 9 µM
[3]
  MIC: > 100 µM
[4]
  MIC: > 100 µM
[5]
  MIC: 6.3 µM (≈ 2.87 µg/mL)
[6]
  MIC: 12.5 µM (≈ 5.69 µg/mL)
[7]
  MIC: 6.3 µM (≈ 2.87 µg/mL)

## Fc1cccc2c(Oc3ccc(Cl)cc3)c(-c3ccc(Cl)cc3)[nH]c12
[1]
  MIC: > 100 µM
[2]
  GI50 at 72 h: 13 µM
[3]
  MIC: > 100 µM
[4]
  MIC: > 100 µM
[5]
  MIC: 3.1 µM (≈ 1.15 µg/mL)
[6]
  MIC: 1.3 µM (≈ 0.484 µg/mL)
[7]
  MIC: 1.6 µM (≈ 0.596 µg/mL)

## Clc1ccc(/N=N/c2c(-c3ccc(Br)cc3)[nH]c3ccccc23)cc1
[1]
  MIC: > 100 µM
[2]
  GI50 at 72 h: 13 µM
[3]
  MIC: > 100 µM
[4]
  MIC: > 100 µM
[5]
  MIC: 6.3 µM (≈ 2.59 µg/mL)
[6]
  MIC: 6.3 µM (≈ 2.59 µg/mL)
[7]
  MIC: 6.3 µM (≈ 2.59 µg/mL)

## Clc1ccc(Sc2c(-c3ccc(Cl)cc3)[nH]c3ccccc23)cc1
[1]
  MIC: > 100 µM
[2]
  GI50 at 72 h: 6 µM
[3]
  MIC: > 100 µM
[4]
  MIC: > 100 µM
[5]
  MIC: 3.1 µM (≈ 1.15 µg/mL)
[6]
  MIC: 3.1 µM (≈ 1.15 µg/mL)
[7]
  MIC: 1.6 µM (≈ 0.592 µg/mL)

## Clc1ccc(Oc2c(-c3ccc(Cl)cc3)[nH]c3ccc(Cl)cc23)cc1
[1]
  MIC: > 100 µM
[2]
  GI50 at 72 h: 8 µM
[3]
  MIC: > 100 µM
[4]
  MIC: > 100 µM
[5]
  MIC: 12.5 µM (≈ 4.86 µg/mL)
[6]
  MIC: 0.6 µM (≈ 0.233 µg/mL)
[7]
  MIC: 1.6 µM (≈ 0.622 µg/mL)

## Fc1ccc2[nH]c(-c3ccc(Cl)cc3)c(Oc3ccc(Cl)cc3)c2c1
[1]
  MIC: > 100 µM
[2]
  GI50 at 72 h: 13 µM
[3]
  MIC: > 100 µM
[4]
  MIC: > 100 µM
[5]
  MIC: 6.3 µM (≈ 2.35 µg/mL)
[6]
  MIC: 1.6 µM (≈ 0.596 µg/mL)
[7]
  MIC: 1.6 µM (≈ 0.596 µg/mL)

## Clc1ccc(Sc2c(-c3ccc(Br)cc3)[nH]c3ccccc23)cc1
[1]
  MIC: > 100 µM
[2]
  GI50 at 72 h: 12 µM
[3]
  MIC: > 100 µM
[4]
  MIC: > 100 µM
[5]
  MIC: 3.1 µM (≈ 1.29 µg/mL)
[6]
  MIC: 3.1 µM (≈ 1.29 µg/mL)
[7]
  MIC: 1.6 µM (≈ 0.664 µg/mL)

## Clc1ccc(-c2cc3ccccc3[nH]2)cc1
[1]
  MIC: > 100 µM
[2]
  GI50 at 72 h: > 100 µM
[3]
  MIC: > 100 µM
[4]
  MIC: > 100 µM
[5]
  MIC: > 100 µM
[6]
  MIC: > 100 µM
[7]
  MIC: > 100 µM

## COc1ccc(/N=N/c2c(-c3ccc(OC)cc3)[nH]c3ccccc23)cc1
[1]
  MIC: > 100 µM
[2]
  GI50 at 72 h: 23 µM
[3]
  MIC: > 100 µM
[4]
  MIC: > 100 µM
[5]
  MIC: > 100 µM
[6]
  MIC: 50 µM (≈ 17.9 µg/mL)
[7]
  MIC: 3.1 µM (≈ 1.11 µg/mL)

## O=C(c1ccc(Cl)cc1)c1c(-c2ccc(Cl)cc2)[nH]c2ccccc12
[1]
  MIC: > 100 µM
[2]
  GI50 at 72 h: 19 µM
[3]
  MIC: > 100 µM
[4]
  MIC: > 100 µM
[5]
  MIC: > 100 µM
[6]
  MIC: > 100 µM
[7]
  MIC: > 100 µM

## Clc1ccc(/C=C/c2[nH]c3ccccc3c2/C=C/c2ccc(Cl)cc2)cc1
[1]
  MIC: > 100 µM
[2]
  GI50 at 72 h: 69 µM
[3]
  MIC: > 100 µM
[4]
  MIC: > 100 µM
[5]
  MIC: > 100 µM
[6]
  MIC: > 100 µM
[7]
  MIC: > 100 µM

## Clc1ccc(Oc2c(-c3ccc(Cl)cc3)[nH]c3ccc(Br)cc23)cc1
[1]
  MIC: > 100 µM
[2]
  GI50 at 72 h: 3 µM
[3]
  MIC: > 100 µM
[4]
  MIC: > 100 µM
[5]
  MIC: 12.5 µM (≈ 5.41 µg/mL)
[6]
  MIC: 3.1 µM (≈ 1.34 µg/mL)
[7]
  MIC: 3.1 µM (≈ 1.34 µg/mL)

## CC1(C)S[C@@H]2[C@H](NC(=O)Cc3ccccc3)C(=O)N2[C@H]1C(=O)O [PENICILLIN G]
[5]
  MIC: 11.9 µM (≈ 3.98 µg/mL)
[6]
  MIC: > 100 µM
[7]
  MIC: 23.9 µM (≈ 7.99 µg/mL)

## CN[C@H](CC(C)C)C(=O)N[C@H]1C(=O)N[C@@H](CC(N)=O)C(=O)N[C@H]2C(=O)N[C@H]3C(=O)N[C@H](C(=O)N[C@H](C(=O)O)c4cc(O)cc(O)c4-c4cc3ccc4O)[C@H](O)c3ccc(c(Cl)c3)Oc3cc2cc(c3O[C@@H]2O[C@H](CO)[C@@H](O)[C@H](O)[C@H]2O[C@H]2C[C@](C)(N)[C@H](O)[C@H](C)O2)Oc2ccc(cc2Cl)[C@H]1O [VANCOMYCIN]
[5]
  MIC: 86.3 µM (≈ 125 µg/mL)
[6]
  MIC: 2.8 µM (≈ 4.06 µg/mL)
[7]
  MIC: 2.8 µM (≈ 4.06 µg/mL)

## O=S(=O)(c1ccc(Cl)cc1)c1c(-c2ccc(Cl)cc2)[nH]c2ccccc12
[1]
  MIC: > 100 µM
[2]
  GI50 at 72 h: 14 µM
[3]
  MIC: > 100 µM
[4]
  MIC: > 100 µM
[5]
  MIC: > 100 µM
[6]
  MIC: > 100 µM
[7]
  MIC: > 100 µM

## Clc1ccc(-c2cc3[nH]c4ccccc4c3cc2-c2ccc(Cl)cc2)cc1
[1]
  MIC: > 100 µM
[2]
  GI50 at 72 h: 16 µM
[3]
  MIC: > 100 µM
[4]
  MIC: > 100 µM
[5]
  MIC: > 100 µM
[6]
  MIC: > 100 µM
[7]
  MIC: > 100 µM
